pIC50: −log10 of the molar value. Active and inactive are the calls of the source. The calls are words filed in the database; no cut-off is given here. Non-standard residues stand in square brackets, D forms with d. Residues, ends and D or L forms follow the SMILES beside them. *: point of attachment. Phe(4-I) = N[C@@H](Cc1ccc(I)cc1)C(=O)O; CHN2 = [N-]=[N+]=C*
Assays:
Dipeptidyl peptidase 1 [1] = molecular target: T1, Dipeptidyl peptidase 1 (Homo sapiens, UniProt P53634); test: Inhibition of human recombinant cathepsin C after 10 mins
T1 sequence (P53634 25-134 limits assumed): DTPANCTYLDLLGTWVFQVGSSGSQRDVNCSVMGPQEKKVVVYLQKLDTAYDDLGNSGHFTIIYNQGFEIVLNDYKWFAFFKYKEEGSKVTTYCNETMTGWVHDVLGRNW
T1 sequence (P53634 231-394 limits assumed): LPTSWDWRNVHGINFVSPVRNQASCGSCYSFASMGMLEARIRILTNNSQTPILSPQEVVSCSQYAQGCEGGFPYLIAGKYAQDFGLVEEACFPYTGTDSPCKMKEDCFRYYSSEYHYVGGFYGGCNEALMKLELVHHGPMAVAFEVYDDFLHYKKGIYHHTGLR
T1 sequence (P53634 395-463 limits assumed): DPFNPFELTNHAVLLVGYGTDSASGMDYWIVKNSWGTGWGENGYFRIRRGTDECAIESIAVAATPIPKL
Outline: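 Recombinant human cathepsin C at 1 nM in 25 mM MES pH 6.0, 50 mM NaCl, 5 mM DTT, with 50 μM Gly-Arg-AMC (twice Km). Enzyme preincubated with inhibitor 10 min, then substrate added, at room temperature. Fluorogenic AMC release.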

Cathepsin B = Cathepsin B (Homo sapiens, UniProt P07858); test: Inhibition of human recombinant cathepsin B after 10 mins
Cathepsin S = Cathepsin S (Homo sapiens, UniProt P25774); test: Inhibition of human recombinant cathepsin S after 10 mins
Cathepsin S, sequence (P25774 whole entry): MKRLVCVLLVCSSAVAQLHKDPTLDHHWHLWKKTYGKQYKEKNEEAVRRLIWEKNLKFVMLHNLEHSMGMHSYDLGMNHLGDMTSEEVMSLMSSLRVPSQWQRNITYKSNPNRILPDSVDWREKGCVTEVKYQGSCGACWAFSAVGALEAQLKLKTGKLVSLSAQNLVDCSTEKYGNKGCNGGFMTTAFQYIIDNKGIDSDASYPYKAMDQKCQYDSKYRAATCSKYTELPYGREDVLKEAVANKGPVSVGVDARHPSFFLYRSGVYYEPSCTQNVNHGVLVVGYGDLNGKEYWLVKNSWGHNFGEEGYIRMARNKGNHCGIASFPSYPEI

Procathepsin L = Procathepsin L (Homo sapiens, UniProt P07711); test: Inhibition of human recombinant cathepsin L after 10 mins
Procathepsin L, sequence (P07711 whole entry): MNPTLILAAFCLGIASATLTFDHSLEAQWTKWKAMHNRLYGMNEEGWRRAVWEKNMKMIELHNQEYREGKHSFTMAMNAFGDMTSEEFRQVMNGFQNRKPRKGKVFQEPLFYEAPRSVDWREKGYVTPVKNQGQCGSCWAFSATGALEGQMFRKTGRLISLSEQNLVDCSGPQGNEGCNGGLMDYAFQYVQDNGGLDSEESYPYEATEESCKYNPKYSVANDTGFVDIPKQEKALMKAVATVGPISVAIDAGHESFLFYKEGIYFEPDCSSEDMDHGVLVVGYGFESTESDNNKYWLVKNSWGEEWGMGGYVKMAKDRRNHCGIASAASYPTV

Pro-cathepsin H = molecular target: T2, Pro-cathepsin H (Homo sapiens, UniProt P09668); test: Inhibition of human recombinant cathepsin H after 10 mins
T2 sequence (P09668 whole entry): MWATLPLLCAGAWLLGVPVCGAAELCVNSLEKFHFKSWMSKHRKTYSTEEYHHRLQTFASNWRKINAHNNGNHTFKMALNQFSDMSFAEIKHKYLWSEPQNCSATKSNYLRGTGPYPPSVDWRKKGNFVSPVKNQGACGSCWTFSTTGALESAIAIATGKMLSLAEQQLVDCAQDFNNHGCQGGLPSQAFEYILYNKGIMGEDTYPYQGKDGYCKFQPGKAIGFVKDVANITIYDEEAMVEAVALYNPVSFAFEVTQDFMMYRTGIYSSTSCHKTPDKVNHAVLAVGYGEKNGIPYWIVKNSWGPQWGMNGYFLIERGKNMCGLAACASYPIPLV

U-937 [2] = test: Cytotoxicity against human U937 cells at 30 uM after 72 hrs annexin-V propidium iodide method; assay type: functional
Outline: (§1)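 U937 plated at 0.4×10^6 cells/ml, compound in Me₂SO (final 0.5%). Cells harvested and re-seeded every 24 h in medium with freshly added inhibitor, for 72 h. Viability by annexin V-FITC/propidium iodide two-colour flow cytometry; cells negative for both stains counted viable.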

Cathepsin G [3] = molecular target: T3, Cathepsin G (Homo sapiens, UniProt P08311); test: Blockade of cathepsin G processing in human U937 cells by densitometry; assay type: cell-based, U-937
T3 sequence (P08311 whole entry): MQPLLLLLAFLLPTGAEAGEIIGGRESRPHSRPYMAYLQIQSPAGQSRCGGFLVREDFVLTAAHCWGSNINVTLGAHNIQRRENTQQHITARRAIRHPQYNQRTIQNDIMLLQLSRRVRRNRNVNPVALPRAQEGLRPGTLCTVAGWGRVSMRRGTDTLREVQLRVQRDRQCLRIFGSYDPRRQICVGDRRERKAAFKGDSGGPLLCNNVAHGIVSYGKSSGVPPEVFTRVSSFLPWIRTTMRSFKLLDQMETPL
Outline: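 U937 cells washed, plated at 2×10^6 cells/ml in methionine/glutamine-free RPMI, inhibitor or 0.5% Me₂SO added during 30 min starvation, pulsed with [³⁵S]methionine (10 μCi/ml) 30 min, re-seeded in complete medium with inhibitor and chased 3 h. Lysates bound to aprotinin-agarose 1 h at room temperature, SDS-PAGE and fluorography. CG band quantitated by densitometry as % inhibition vs vehicle.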

Neutrophil elastase [4] = molecular target: T4, Neutrophil elastase (Homo sapiens, UniProt P08246); test: Blockade of neutrophil elastase processing in human U937 cells after 7 days by fluorogenic substrate cleavage assay; assay type: cell-based, U-937
T4 sequence (P08246 whole entry): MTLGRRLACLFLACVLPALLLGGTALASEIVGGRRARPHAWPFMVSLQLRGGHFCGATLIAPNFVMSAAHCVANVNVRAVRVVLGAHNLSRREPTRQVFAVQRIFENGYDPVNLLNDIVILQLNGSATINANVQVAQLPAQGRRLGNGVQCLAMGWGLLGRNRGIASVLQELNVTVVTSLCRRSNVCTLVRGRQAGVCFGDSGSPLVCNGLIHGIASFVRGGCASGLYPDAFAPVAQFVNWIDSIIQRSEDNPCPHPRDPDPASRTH
Outline: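 U937 seeded at 1×10^5 cells/ml with vehicle or inhibitor, passaged and diluted 10-fold into fresh medium with compound on days 3 and 5, harvested day 7. Cells washed and lysed in 20 mM Tris pH 7.5, 100 mM NaCl, 0.2% NP-40. NE rate measured with 400 μM MeOSuc-AAPV-AMC (ex 370/em 450 nm, 10 min). % inhibition vs vehicle, four wells per point.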

Neutrophil elastase [5] = molecular target: T5, Neutrophil elastase (Mus musculus, UniProt Q3UP87); test: Inhibition of neutrophil elastase activation in beta-estradiol differentiated mouse EcoM-G cells after 24 hrs; assay type: cell-based
T5 sequence (Q3UP87 whole entry): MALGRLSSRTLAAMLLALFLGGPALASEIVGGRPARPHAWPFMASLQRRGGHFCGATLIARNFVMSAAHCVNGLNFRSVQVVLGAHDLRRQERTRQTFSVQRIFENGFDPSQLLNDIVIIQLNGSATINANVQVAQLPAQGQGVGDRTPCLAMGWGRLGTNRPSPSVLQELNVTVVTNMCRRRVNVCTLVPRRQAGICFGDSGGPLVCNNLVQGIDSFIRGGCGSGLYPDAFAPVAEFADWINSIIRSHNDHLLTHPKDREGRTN
Outline: (§2)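 EcoM-G cells (cultures <3 months old) washed and seeded at 0.5×10^6 cells/ml without β-estradiol. After 24 h, compound added in Me₂SO (final 0.5%), then cells differentiated a further 24 h, harvested and lysed. NE assayed with 400 μM MeOSuc-AAPV-AMC, CG with 1 mM Suc-AAPF-pNA (405 nm, 5 min), Pr-3 with 10 μM internally quenched substrate (ex 328/em 393 nm), all from the same lysates. IC50 from four-parameter Hill fit.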

Cathepsin G [6] = molecular target: T6, Cathepsin G (Mus musculus, UniProt P28293); test: Inhibition of cathepsin G activation in beta-estradiol differentiated mouse EcoM-G cells after 24 hrs; assay type: cell-based; outline: as §2
T6 sequence (P28293 whole entry): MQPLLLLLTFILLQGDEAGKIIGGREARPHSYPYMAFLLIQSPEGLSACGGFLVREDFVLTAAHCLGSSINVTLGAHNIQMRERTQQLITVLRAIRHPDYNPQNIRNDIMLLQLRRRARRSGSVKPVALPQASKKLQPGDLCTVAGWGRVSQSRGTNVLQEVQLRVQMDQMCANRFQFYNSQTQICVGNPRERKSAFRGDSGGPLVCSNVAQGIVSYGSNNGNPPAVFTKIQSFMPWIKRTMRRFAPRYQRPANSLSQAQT

Myeloblastin [7] = molecular target: T7, Myeloblastin (Mus musculus, UniProt Q61096); test: Inhibition of proteinase-3 activation in beta-estradiol differentiated mouse EcoM-G cells after 24 hrs; assay type: cell-based; outline: as §2
T7 sequence (Q61096 whole entry): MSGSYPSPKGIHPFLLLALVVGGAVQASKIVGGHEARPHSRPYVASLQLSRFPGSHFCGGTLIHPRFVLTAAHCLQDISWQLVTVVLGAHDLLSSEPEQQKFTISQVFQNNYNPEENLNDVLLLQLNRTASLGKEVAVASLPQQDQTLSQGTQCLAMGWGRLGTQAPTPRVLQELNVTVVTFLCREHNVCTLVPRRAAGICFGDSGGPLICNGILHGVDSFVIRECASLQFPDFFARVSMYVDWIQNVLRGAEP

Dipeptidyl peptidase 1 [8] = molecular target: T1, Dipeptidyl peptidase 1; test: Inhibition of cathepsin C in human U937 cells at 1 uM after 24 hrs; assay type: cell-based; settings: U-937
Outline: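 U937 at 0.4×10^6 cells/ml exposed 24 h to compound (final Me₂SO 0.5%), washed, lysed in 25 mM MES pH 6.0, 50 mM NaCl, 5 mM DTT, 0.2% NP-40. Protein-normalised lysate diluted 1:10 and assayed with 50 μM Gly-Arg-AMC (twice Km) at room temperature. Residual cathepsin C activity.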

U-937 [9] = test: Cytotoxicity against human U937 cells at 1 uM after 72 hrs annexin-V propidium iodide method; assay type: functional; outline: as §1
[10] = molecular target: T8, Cathepsin G (Homo sapiens) (UniProt P08311); test: Inhibition of human U937 cellular [35S]methionine-labeled cathepsin G binding to aprotinin by aprotinin-agarose silver-stained SDS-PAGE method; assay type: cell-based; settings: U-937, in the assay text read “SDS-PAGE fluorography” for “silver-stained SDS-PAGE”
T8 sequence (whole entry): T3 sequence (P08311 whole entry)

Cathepsin G [11] = molecular target: T3, Cathepsin G; test: Inhibition of cathepsin G in human U937 cells; assay type: cell-based, U-937
[12] = molecular target: Neutrophil elastase (Mus musculus) (UniProt Q3UP87); test: Inhibition of neutrophil elastase in mouse EcoM-G cells
Myeloblastin [13] = molecular target: T9, Myeloblastin (Homo sapiens, UniProt P24158); test: Inhibition of proteinase-3 in human U937 cells; assay type: cell-based, U-937
T9 sequence (P24158 whole entry): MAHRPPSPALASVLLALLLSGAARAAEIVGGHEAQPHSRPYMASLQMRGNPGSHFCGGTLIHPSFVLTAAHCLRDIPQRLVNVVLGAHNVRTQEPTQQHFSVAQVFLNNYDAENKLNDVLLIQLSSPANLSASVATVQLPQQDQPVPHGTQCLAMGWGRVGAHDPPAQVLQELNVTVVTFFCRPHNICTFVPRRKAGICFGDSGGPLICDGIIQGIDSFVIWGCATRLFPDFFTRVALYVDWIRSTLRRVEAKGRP

Compound | pIC50 (Dipeptidyl peptidase 1 [1]) | pIC50 (Cathepsin B) | pIC50 (Cathepsin S) | pIC50 (Procathepsin L) | pIC50 (Pro-cathepsin H) | pIC50 (Cathepsin G [3]) | pIC50 (Neutrophil elastase [5]) | pIC50 (Cathepsin G [6]) | pIC50 (Myeloblastin [7]) | also measured
C[C@H](N)C(=O)N[C@@H](Cc1ccc(I)cc1)C(=O)C=[N+]=[N-] | – | – | – | – | – | – | – | – | – | inhibition (Dipeptidyl peptidase 1 [8]): 99.6%; Activity (U-937 [9]): 32%; Activity [10]: Active
CCC[C@@H](NC(=O)N1C(=O)C(CC)(CC)[C@@H]1Oc1ccc(C(=O)N2CCN(C)CC2)cc1)c1ccc2c(c1)OCO2 | – | – | – | – | – | – | – | – | – | Activity [10]: inactive
[N-]=[N+]=CC(=O)[C@H](Cc1ccc(I)cc1)NC(=O)CN (H-Gly-[Phe(4-I)]-CHN2) | 9.00 | 5.53 | < 4.30 | 4.53 | 5.01 | – | – | – | – | pIC50 (Cathepsin G [11]): < 4.30; pIC50 (Myeloblastin [13]): < 4.30; pIC50 [12]: < 4.30
CC(C)C[C@H](NC(=O)[C@H]1O[C@@H]1C(=O)O)C(=O)NCCCCN=C(N)N [E-64] | 6.11 | 8.00 | 8.15 | 7.89 | 6.72 | – | – | – | – | –
N#[N+][CH-]C(=O)[C@H](Cc1ccccc1)NC(=O)CN | 7.29 | < 4.52 | – | 4.59 | 4.54 | – | – | – | – | –
CCC[C@H](NC(=O)C(CC(C)C)NC(=O)c1ccc(-c2ccc(I)cc2)cc1)C(=O)[CH-][N+]#N (some centres undefined) | 6.35 | 7.19 | 8.05 | 8.00 | – | – | – | – | – | –
CCOC(=O)[C@H]1O[C@@H]1C(=O)N[C@@H](CC(C)C)C(=O)NCCC(C)C [ALOXISTATIN] | – | – | – | – | – | 5.96 | < 5.00 | < 5.00 | < 5.00 | –
[N-]=[N+]=CC(=O)[C@H](Cc1ccccc1)NC(=O)CN (H-Gly-Phe-CHN2) | – | – | – | – | – | – | – | – | – | inhibition (Dipeptidyl peptidase 1 [8]): 100%; Activity (U-937 [9]): 32%

Further lines, with some results ahead:

pIC50 (Dipeptidyl peptidase 1 [1]) | pIC50 (Cathepsin B) | pIC50 (Cathepsin S) | pIC50 (Procathepsin L) | pIC50 (Pro-cathepsin H) | pIC50 (Cathepsin G [3]) | pIC50 (Neutrophil elastase [5]) | pIC50 (Cathepsin G [6]) | pIC50 (Myeloblastin [7]) | Compound | also measured
< 4.52 | < 4.30 | < 4.30 | < 4.30 | < 4.30 | < 4.30 | < 4.30 | < 4.30 | < 4.30 | N#C[C@]1(NC(=O)C(N)Cc2cccs2)C[C@H]1c1ccccc1.O=C(O)C(F)(F)F (single isomer, unassigned) | Activity (U-937 [2]): 98%; pIC50 (Neutrophil elastase [4]): < 4.52
– | < 4.30 | 4.48 | 4.81 | < 4.30 | 7.05 | 6.82 | 6.16 | 6.82 | N#C[C@@]1(NC(=O)C(N)Cc2sccc2F)C[C@@H]1c1ccccc1 (some centres undefined) | pIC50 (Cathepsin G [11]): < 5.00; pIC50 (Neutrophil elastase [4]): 6.77; pIC50 [12]: < 5.00
6.10 | – | – | – | – | – | 5.10 | < 4.30 | – | N#C[C@]1(NC(=O)C(N)Cc2cncs2)C[C@H]1c1ccccc1 (some centres undefined) | –
< 5.00 | 6.55 | 8.00 | 6.37 | < 4.30 | < 4.30 | < 4.30 | < 4.30 | – | CS(=O)(=O)C[C@H](N[C@@H](c1ccc(Br)cc1)C(F)(F)F)C(=O)NC1(C#N)CC1 | –
– | 7.40 | 6.33 | 7.05 | – | – | < 4.30 | < 4.30 | – | Cc1cc(C)cc(CC(NC(=O)C(c2ccccc2)c2ccccc2)C(=O)NCC#N)c1 (centres undefined) | –
< 6.66 | < 5.52 | 5.80 | 6.25 | – | 5.92 | 5.26 | 4.76 | 5.34 | N#C[C@]1(NC(=O)[C@@H](N)Cc2ccccc2F)C[C@H]1c1ccccc1 | pIC50 (Neutrophil elastase [4]): 5.72
< 5.00 | 5.87 | 9.00 | – | – | – | 4.59 | 4.40 | 4.67 | CC(C)C[C@@H](NC(=O)N1CCOCC1)C(=O)N[C@@H](/C=C/S(=O)(=O)c1ccccc1)CCc1ccccc1 | –

Reference: ChEMBL document CHEMBL1156470, “Inhibition of the activation of multiple serine proteases with a cathepsin C inhibitor requires sustained exposure to prevent pro-enzyme processing” (J Biol Chem, 2007)
